# Shown is part of a subset that was picked to be rich in hits.
# FLuc inhib CS: counter-screen for luciferase assay inhibitors: firefly luciferase inhibition; P08659; AID 1006; inhibition, % at 10 µM; hit rate 1.5% among 200,000; ATPLite firefly luciferase biochemical luminescence, 10 min;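 active = inhibition above about 50% when tested at 10 µM, limit read from the data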
# ABCG2 block: human ABCG2 inhibition, ABCB1 as counter-screen. inhibition, % at 6.6 µM. hit rate 0.1% among 190,000. Q9UNQ0. IgMXP3 cells, JC-1 efflux, flow cytometry;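 active = inhibition above 80%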;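 note: 0% = DMSO and 100% = nicardipine control wells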
# Target sequence (Q9UNQ0 whole entry, looked up): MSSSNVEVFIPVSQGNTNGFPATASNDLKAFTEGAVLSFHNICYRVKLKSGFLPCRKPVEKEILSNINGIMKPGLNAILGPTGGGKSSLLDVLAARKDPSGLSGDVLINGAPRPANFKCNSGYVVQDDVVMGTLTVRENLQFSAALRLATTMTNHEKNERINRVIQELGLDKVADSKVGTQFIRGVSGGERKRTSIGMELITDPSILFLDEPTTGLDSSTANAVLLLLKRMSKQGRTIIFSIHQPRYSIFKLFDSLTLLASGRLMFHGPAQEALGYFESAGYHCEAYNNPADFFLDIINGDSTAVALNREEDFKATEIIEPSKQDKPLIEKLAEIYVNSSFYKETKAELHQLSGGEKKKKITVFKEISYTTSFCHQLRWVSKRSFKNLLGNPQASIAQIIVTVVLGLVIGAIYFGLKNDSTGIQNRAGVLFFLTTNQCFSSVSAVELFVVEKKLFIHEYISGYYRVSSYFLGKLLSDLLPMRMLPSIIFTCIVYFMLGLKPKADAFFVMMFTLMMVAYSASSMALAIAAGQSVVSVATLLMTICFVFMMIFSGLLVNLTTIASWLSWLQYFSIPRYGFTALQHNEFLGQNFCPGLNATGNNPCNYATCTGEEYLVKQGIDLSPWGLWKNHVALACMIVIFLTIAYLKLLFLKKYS
#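 Assay system – ABCG2 IgMXP3 and barcoded ABCB1 CCRF-Adr cell mix · Input – 3 million cells/mL in well · Reagent – JC-1 fluorescent substrate · Compound – single test compound dose, 6.6 µM final · Timing – 10 min exposure at 25 °C with rotation, no wash · Detection – flow cytometry of retained JC-1 fluorescence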
# ABCB1 block: human ABCB1 inhibition, ABCG2 as counter-screen. hit rate 0.067% among 190,000. inhibition, % at 6.6 µM. CCRF-Adr cells, JC-1 efflux, flow cytometry. AID 1326. P08183; in the data active = inhibition above about 40%;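 note: 0% = vehicle and 100% = reference inhibitor; higher value means more JC-1 retained so stronger ABCB1 efflux block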
# FLuc stim CS: affects firefly luciferase, flagging false hits in luciferase stimulation screens; 200,000 tested, under 10 active; AID 1027; P08659; ATPlite luciferase biochemical, luminescence, 10 min; 0 = ATP-free wells, 1 = DMSO control; activation factor at 10 µM;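 active = luciferase activation factor, scaled between plate controls, of at least 2 with compound at 10 µM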
#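 System: luciferase plus luciferin reagent, cell-free; medium: PBS as buffer for the ATP substrate; dosing: test compounds dosed from 2 mM stocks in 100% DMSO; timing: 10 min post-reagent at room temperature; measured by: luminescence measurement of luciferase light output; evaluation: luciferase activation, seen as luminescence increase over controls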
# ABCB6 inh 2: blocks the human ABCB6 transporter; K562-ABCB6 porphyrin accumulation, flow cytometry, 1 h; hits give low values; AID 602162; fluorescence ratio to DMSO, % at 10 µM; Q9NP58; hit rate 0.19% among 360,000;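 active = fluorescence ratio to DMSO below 75%, the collection mean minus 3 SD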;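 note: signal is porphyrin accumulated inside mitochondria; 100% equals median channel fluorescence of DMSO control wells; lower ratio means ABCB6 inhibition with less porphyrin fluorescence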
# Diaphorase act: activates diaphorase or chemically reduces, flagging diaphorase assay artifacts | Diaphorase/resazurin coupled assay, resorufin fluorescence, 16 min; hits give high values; 1 = vehicle wells, 0 = NADH-free wells | activation factor at 20 µM | hit rate 0.005% among 190,000;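 active = diaphorase activity raised at least twofold by the compound at 20 µM; inactive = activation factor below 2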
#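 Material: purified diaphorase enzyme from Clostridium kluyveri; Also added: 0.114 mM NADH and 0.1 mM resazurin, final amounts; Doses: single compound dose of 20 µM, 1% DMSO final; Times: 16 min enzyme reaction, ambient temperature; Detection: resorufin fluorescence, excitation 544 nm, emission 590 nm; Measure: increased resorufin signal from activators or reducing compounds.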
# * hit, by the source's call; i = inactive; x = no result shown; + = active, no number.
SMILES,FLuc inhib CS,ABCG2 block,ABCB1 block,FLuc stim CS,ABCB6 inh 2,Diaphorase act
Cc1ccc(CC(=O)Nc2ccc(Cl)cn2)cc1,x,x,x,x,97.0,x
COc1ccc(NC(=O)C2CCN(S(C)(=O)=O)CC2)cc1OC,x,x,x,x,98.0,x
CCOC(=O)C(C(=O)OCC)c1cc(Br)c2noc3c2c1C(=O)c1ccccc1-3,0.5,+,156.0*,1,i,0.4
O=C(NCCCNC(=O)c1cnccn1)c1cccc(Cl)c1,x,x,x,x,90.0,x
Cc1ccc(CNc2ccc3c(c2)ncn3C(C)C)cc1,x,x,x,x,98.0,x
CCCCCCCCCCCCCCCC(O)C(N)CO (centres undefined),1.1,0.0,0.9,1,93.0,2.3*
Cc1c(C(=O)N2CCc3ccccc32)oc2ccccc12,72.9*,35.8,0.4,0.3,99.0,0.8
O=C(NC(=S)Nc1ccc(N2CCCCC2)cc1)c1ccco1,63.4*,3.5,0.4,0.4,108.0,0.8
COc1ccc2c(c1OC)C(=O)OC2Nc1nc(-c2ccc(-c3ccccc3)cc2)cs1 (centres undefined),74.0*,-1.6,0.0,0.3,97.0,0.8
Cc1cnc2c(c1)C(=O)c1ccccc1-2,x,x,x,x,91.0,x
COc1cc2nc(CN(C)Cc3ccc(C(C)(C)C)cc3)[nH]c(=O)c2cc1OC,84.8*,1.5,1.1,0.2,99.0,0.9
COc1ccc(/C=C/C(=O)c2cc3c(cc2N)OCO3)cc1,79.0*,11.3,0.9,0.2,98.0,0.8
COc1ccccc1N(C)S(=O)(=O)c1ccc(C(=O)N(C)Cc2ccc(Cl)s2)cc1,x,x,x,x,90.0,x
O=c1c2c(nc3n1CCCCC3)sc1c(O)c(Br)ccc12,80.6*,9.7,0.2,0.2,97.0,0.7
CC(=NCCc1ccccc1)C1=C(O)CSC1=O,-4.0,4.4,0.4,1,74.0*,0.8
CCOC(=O)N1CCN(C(=O)C[C@@H]2C[C@@]3(C(=O)OCC)CCC=C3N(Cc3ccco3)C2=O)CC1,x,x,x,x,104.0,x
OC1CCCC1,x,x,x,x,95.0,x
COCCNC(=O)c1cc(-c2ccc3c(c2)OCO3)on1,55.6*,4.9,0.3,0.4,109.0,0.9
O=C(N/N=C/c1ccc(C(F)(F)F)cc1)c1ccc(O)cc1,52.9*,3.3,-0.1,0.5,92.0,1
O=C1C(=Cc2ccc(F)cc2)Cc2ccccc21,x,x,x,x,94.0,x
C/C(=N\NC(=O)c1cc(C(C)C)[nH]n1)c1ccncc1,x,x,x,x,94.0,x
S=C(c1ccc(-c2ccccc2Cl)o1)N1CCCCC1,48.6,-6.2,-0.7,0.5,102.0,0.9
O=C(N/N=C/c1ccc(OC(=O)c2ccco2)cc1)c1ccccn1,51.8*,1.5,0.5,0.5,101.0,0.9
Cc1ccc(-c2nc3cc(N)ccc3o2)cc1,88.8*,-0.2,0.1,0.1,99.0,0.8
CC1CCCC(NC(=O)Cn2cc(C(F)(F)F)cc(Cl)c2=O)C1C (centres undefined),x,x,x,x,88.0,x
SMILES,FLuc inhib CS,ABCG2 block,ABCB1 block,FLuc stim CS,ABCB6 inh 2,Diaphorase act
COc1ccccc1N1CCN(S(=O)(=O)c2ccc3nc(-c4ccccc4)[nH]c3c2)CC1,-8.3,0.3,0.0,1.1,101.0,0.9
COc1cc(/C=C2\SC(=O)N(CCNC(=O)c3sc4cc(F)ccc4c3Cl)C2=O)cc(OC)c1OC,-6.2,11.4,1.2,1.1,73.0*,0.9
CCc1cc2c(SCC(=O)N3CCCC3=O)ncnc2s1,x,x,x,x,92.0,x
C/C(=N/NC(=O)c1cc(-c2ccc(Br)s2)[nH]n1)c1ccco1,5.5,2.2,0.5,0.9,99.0,0.8
O=[N+]([O-])c1ccc(CN2[C@H](COCc3ccccc3)[C@@H](N3CCCC3)CS2(=O)=O)cc1,x,x,x,x,96.0,x
CC(Oc1ccc(C#N)cc1)C(=O)N1CC=C(c2ccccc2)CC1 (centres undefined),x,x,x,x,95.0,x
O=C(c1ccc(Br)o1)N1CCc2ccccc21,54.0*,2.2,0.2,0.5,x,0.9
N/C(=N\OC(=O)c1ccccc1Cl)c1cccnc1,83.4*,4.3,0.5,0.2,107.0,0.9
O=C(c1cccs1)c1ccc(-c2cccs2)s1,78.4*,0.5,-0.8,0.2,100.0,0.9
COc1ccc(/C=C/c2nc3ccccc3n2Cc2ccc(OC)c(OC)c2)cc1,83.1*,16.8,7.6,0.2,99.0,0.9
CCC1SC(=NC(=O)c2ccc(Cl)c(Cl)c2)NC1=O (centres undefined),59.0*,0.1,-2.4,0.4,101.0,1
Cc1ccc2nc(NC(=S)NC(=O)c3cccs3)sc2c1,90.1*,0.1,0.0,0.1,104.0,0.9
CCn1c(-c2cc(-c3cc(C)ccc3C)nc3ccccc23)n[nH]c1=S,-10.3,-24.9,-10.1,1.1,101.0,1
CC(=O)N/C(=C\c1ccc(F)cc1)C(=O)OCc1ccccc1,x,x,x,x,96.0,x
CSc1ccc(Cl)c(C(=O)Nc2ccc(Cl)cn2)c1,-0.9,3.7,0.5,1,96.0,1.1
COc1ccc(C(C)=O)cc1Cn1c(C)c(C(=O)NCc2ccc(C(C)C)cc2)sc1=O,x,x,x,x,95.0,x
O=C(Nc1cccc(OC(F)(F)F)c1)c1cccc2c(-c3cccnc3)coc12,x,x,x,x,91.0,x
Cc1ccc(C(=O)Nc2cc(C)c(OCC(=O)N3CCOCC3)c(C)c2)cc1,87.5*,0.1,0.1,0.1,89.0,0.9
N/C(=N\OC(=O)CCC1CCCC1)c1ccc(Br)cc1,x,x,x,x,98.0,x
Cc1ccn2cc(-c3ccc4c(c3)NC(=O)CO4)nc2c1,82.7*,2.9,0.2,0.2,89.0,1
COc1ccc(-c2ccc(SC)nn2)cc1,93.7*,5.7,0.1,0.1,103.0,0.9
COC(=O)[C@@]1(Cc2ccccc2)[C@H]2C(=O)N(C)C(=O)[C@H]2[C@H]2CN=C(SCc3ccc(Cl)cc3)N21,x,x,x,x,100.0,x
CC(=O)Nc1ccc(NC(=O)CSc2nc(=O)n(Cc3cccnc3)c3c2CCC3)cc1,x,x,x,x,97.0,x
CCOc1ccc(-c2cc(C(=O)NCCCN3CCN(CC)CC3)c3ccccc3n2)cc1,66.8*,1.7,1.1,0.3,104.0,1
C/C(=N\NC(=O)COc1ccc(C)cc1C(C)C)c1cc2ccccc2o1,72.1*,3.7,-0.4,0.3,106.0,0.5
Cc1cc(C)n(-c2nnc(NC(C)(C)C)nn2)n1,53.3*,-3.1,-1.4,0.5,97.0,0.8
CCC1SC(=Nc2cccc(C)c2)NC1=O (centres undefined),x,x,x,x,95.0,x
CC(CC(=O)Nc1ccc2c(c1)c(=O)n(C)n2Cc1ccc(F)cc1)C(F)(F)F (centres undefined),x,x,x,x,96.0,x
CC(=O)c1ccc(N/C=C\C(=O)c2ccc(C)cc2)cc1,17.0,4.1,0.3,0.8,93.0,1.1
